Assay results: article PMC10546485 (Journal of medicinal chemistry, 2022)

How the values were obtained:
[1] = tested on: mouse opioid μ receptor expressed in CHO cell lines; assay: In vitro competitive radioligand binding assay, MOR; conditions: ratio of Ki values
Procedure, shortened: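 CHO membranes (30 μg) expressing mouse μ or κ, or human δ, opioid receptor were incubated with radioligand and varied test compound in TME (pH 7.4) for 1.5 h at 30 °C, then filtered. Nonspecific binding was defined with 5 μM naltrexone, U50,488 or SNC80.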

[2] = biological target: human δ opioid receptor expressed in CHO cell lines (Homo sapiens, UniProt P41143); assay: In vitro competitive radioligand binding assay, DOR; conditions: ratio of Ki values
[3] = biological target: DOR (DOR-CHO membrane protein) (Homo sapiens, UniProt P41143); assay: DOR [35S]-GTPγS functional assay; assay type: biochemical
male Swiss Webster mice = assay: Carmine red dye assay; assay type: in vivo, mouse; conditions: test compound 10 mg/kg oral gavage, morphine 5 mg/kg
Procedure, shortened: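 Male Swiss Webster mice (5–8 wk, 25–35 g), 5–6 per group, housed singly. Test compound 10 mg/kg or vehicle given p.o. 5 min before morphine 5 mg/kg injection. Twenty min after morphine, 0.2 mL 6% carmine red in 0.5% CMC/ddH₂O given p.o. Time to first red pellet recorded, 6 h cut-off. One-way ANOVA with corrected Dunnett test.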

[4] = male rats, after oral administration; cited from earlier work
patients = conditions: long-term study; cited from earlier work
gastrointestinal transit = conditions: MNTX intraperitoneally, morphine 5 mg/kg s.c.; cited from earlier work
CYP3A4 = conditions: cited from earlier work

Sequence of human δ opioid receptor expressed in CHO cell lines (P41143 whole entry): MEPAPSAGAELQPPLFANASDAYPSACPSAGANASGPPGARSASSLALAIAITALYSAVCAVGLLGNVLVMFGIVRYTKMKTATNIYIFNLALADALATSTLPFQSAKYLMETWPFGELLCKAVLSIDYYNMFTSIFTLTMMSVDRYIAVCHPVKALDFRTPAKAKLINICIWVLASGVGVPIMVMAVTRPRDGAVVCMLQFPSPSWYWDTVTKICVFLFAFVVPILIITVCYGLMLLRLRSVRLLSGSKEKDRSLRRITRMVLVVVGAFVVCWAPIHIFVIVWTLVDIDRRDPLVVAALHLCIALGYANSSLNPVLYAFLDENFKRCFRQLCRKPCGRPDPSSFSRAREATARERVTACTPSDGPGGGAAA
Sequence of DOR (DOR-CHO membrane protein) (P41143 whole entry): as above

O=C(Cc1cc[nH]n1)N[C@H]1CC[C@@]2(O)[C@H]3Cc4ccc(O)c5c4[C@@]2(CCN3CC2CC2)[C@H]1O5 [Compound 2, 17-Cyclopropylmethyl-3,14β-dihydroxy-4,5α-epoxy-6α-(3′-pyrazolylacetamido)morphinan]
selectivity for the MOR over both the KOR and DOR [1]: at least a hundred-fold

O=C(Cc1cn[nH]c1)N[C@H]1CC[C@@]2(O)[C@H]3Cc4ccc(O)c5c4[C@@]2(CCN3CC2CC2)[C@H]1O5 [Compound 5, 17-Cyclopropylmethyl-3,14β-dihydroxy-4,5α-epoxy-6α-(4′-pyrazolylacetamido)morphinan]
selectivity for the MOR over both the KOR and DOR [1]: at least a hundred-fold

O=C(Cc1cc[nH]n1)N[C@@H]1CC[C@@]2(O)[C@H]3Cc4ccc(O)c5c4[C@@]2(CCN3CC2CC2)[C@H]1O5 [Compound 14, 17-Cyclopropylmethyl-3,14β-d/hydroxy-4,5α-epoxy-6β-(3′-pyrazolylacetamldo)morphinan]
δ/μ selectivity [2]: hundreds-fold

O=C(CCc1cc[nH]n1)N[C@@H]1CC[C@@]2(O)[C@H]3Cc4ccc(O)c5c4[C@@]2(CCN3CC2CC2)[C@H]1O5 [Compound 15]
δ/μ selectivity [2]: hundreds-fold

O=C(N[C@@H]1CC[C@@]2(O)[C@H]3Cc4ccc(O)c5c4[C@@]2(CCN3CC2CC2)[C@H]1O5)c1cnc[nH]1 [Compound 19, 17-Cyclopropylmethyl-3,14β-dlhydroxy-4,5α-epoxy-6β-(5′-imldazolylcarboxamldo)morphinan]
EC50 [3]: 19.1 ± 5.91 nM

O=C(N[C@@H]1CC[C@@]2(O)[C@H]3Cc4ccc(O)c5c4[C@@]2(CCN3CC2CC2)[C@H]1O5)c1ncc[nH]1 [Compound 22, 17-Cyclopropylmethyl-3,14β-dihydroxy-4,5α-epoxy-6β-(2′-imidazolylcarboxamido)morphinan]
δ/μ selectivity [2]: hundreds-fold

O=C(Cc1ncc[nH]1)N[C@@H]1CC[C@@]2(O)[C@H]3Cc4ccc(O)c5c4[C@@]2(CCN3CC2CC2)[C@H]1O5 [Compound 23, 17-Cyclopropylmethyl-3,14β-dihydroxy-4,5α-epoxy-6β-(2′-imidazolylacetamido)morphinan]
δ/μ selectivity [2]: hundreds-fold

C[N@+]1(CC2CC2)CC[C@]23c4c5ccc(O)c4O[C@H]2C(=O)CC[C@@]3(O)[C@H]1C5 [MNTX, methylnaltrexone]
reversal of the inhibitory effects of morphine on GI motility (male Swiss Webster mice): no blockage was observed
oral bioavailability [4]: < 1%
cardiac-related adverse event, share of patients (patients): less than 1%
block of the antitransit effects of morphine (gastrointestinal transit): effective

CC(C)(NC(=O)C1=C(O)[C@@H]2Oc3c(O)ccc4c3[C@@]23CCN(CC2CC2)[C@H](C4)[C@]3(O)C1)c1nc(-c2ccccc2)no1 [naldemedine]
substrate of CYP3A4 (CYP3A4): substrates

C=CCN1CC[C@]23c4c5ccc(O)c4O[C@H]2[C@@H](OCCOCCOCCOCCOCCOCCOCCOC)CC[C@@]3(O)[C@H]1C5 [naloxegol]
substrate of CYP3A4 (CYP3A4): substrates
